According to ChEMBL document CHEMBL1124216, “A novel class of potential central nervous system agents. 3-Phenyl-2-(1-piperazinyl)-5H-1-benzazepines” (1988):

Assays:
Type in all cases: functional
Mus musculus [1] = experiment: Antiexploratory activity (EXPL) of mice determined by an antimex activity meter, 50 mg/kg of dose was administered perorally; Potent inhibition; conditions: route oral
Mus musculus [2] = experiment: 3,4 -Dihydroxy phenylacetic acid (DOPAC) levels in mouse brain at 50 mg/kg dose.
Procedure, shortened: (§1)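 Male Std-ddY mice, 20-25 g, dosed orally with compound in 0.5% aqueous tragacanth. DOPAC was measured fluorometrically after purification by column chromatography on Sephadex G-10 and QAE-Sephadex. Brains from five mice per compound were pooled for each determination.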

Mus musculus [3] = experiment: The homovanillic acid (HVA) levels in mouse brain at 50 mg/kg of dose.
Procedure, shortened: (§2)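 Mice dosed orally in 0.5% aqueous tragacanth; brains of five mice per compound pooled. Homovanillic acid measured in brain extracts and reported as brain level.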

Mus musculus [4] = experiment: 3,4 -Dihydroxy phenylacetic acid (DOPAC) levels in mouse brain at 10 mg/kg dose.; procedure, shortened: as §1
Mus musculus [5] = experiment: The homovanillic acid (HVA) levels in mouse brain at 10 mg/kg of dose.; procedure, shortened: as §2
Mus musculus [6] = experiment: Exploratory activity of mice determined by an antimex activity meter, 10 mg/kg of dose was administered perorally; conditions: route oral
Mus musculus [7] = experiment: Exploratory activity of mice determined by an antimex activity meter, 50 mg/kg of dose was administered perorally; conditions: Mus musculus, po
Procedure, shortened: (§3)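 Male Std-ddY mice (20-25 g), five per dose; compound in 0.5% aqueous tragacanth given orally. Two hours later each mouse placed in an Animex activity meter cage and locomotor activity counted for 3 min. Mean suppression expressed as percent inhibition of control; ED50 by Litchfield-Wilcoxon.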

Mus musculus [8] = experiment: Antiexploratory activity (EXPL) of mice determined by an antimex activity meter, 10 mg/kg of dose was administered perorally; Moderate inhibition (51-71%); conditions: route oral
Canis familiaris [9] = experiment: Inhibition of apomorphine induced emesis in dogs at 1 mg/kg of dose.; conditions: Canis lupus familiaris
Procedure, shortened: (§4)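 Beagle dogs (10-15 kg), groups of three, given compound po in a gelatin capsule; 2 h later apomorphine hydrochloride 0.3 mg/kg sc. Vomiting counted for 1 h; mean inhibition as percent of control. ED50 is the dose giving 50% inhibition of emesis, by Litchfield-Wilcoxon.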

Mus musculus [10] = experiment: Antiexploratory activity (EXPL) of mice determined by an antimex activity meter, 100 mg/kg of dose was administered perorally; No inhibition; conditions: route oral
Mus musculus [11] = experiment: Antimaximal electroshock seizure (MES) activity in mice after peroral administration of 100 mg/kg of compound; 0/5; conditions: route oral
Mus musculus [12] = experiment: Antireserpine activity (RES) of mice after peroral administration of 100 mg/kg of compound; […]; conditions: route oral
Mus musculus [13] = experiment: Antitremorine activity(TRM) of mice after peroral administration of 100 mg/kg of compound; No inhibition; conditions: route oral
Mus musculus [14] = experiment: Antireserpine activity (RES) of mice after peroral administration of 100 mg/kg of compound; conditions: route oral
Mus musculus [15] = experiment: Antimaximal electroshock seizure activity was determined in mice when administered perorally; conditions: po
Mus musculus [16] = experiment: Antitremorine activity(TRM) of mice after peroral administration of 100 mg/kg of compound; conditions: route oral
Mus musculus [17] = experiment: Antimaximal electroshock seizure (MES) activity in mice after peroral administration of 100 mg/kg of compound; 4/5; conditions: route oral
Mus musculus [18] = experiment: Antipentylene tetrazole activity was determined in mice when administered perorally; conditions: po
Procedure, shortened: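 Groups of five male Std-ddY mice received compound orally in 0.5% tragacanth, then pentylenetetrazole 175 mg/kg ip. Blockade of the tonic extensor component scored as anticonvulsant. ED50 was the dose protecting 50% of animals (Litchfield-Wilcoxon).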

Mus musculus [19] = experiment: Antiexploratory activity (EXPL) of mice determined by an antimex activity meter, 100 mg/kg of dose was administered perorally; conditions: route oral
Mus musculus [20] = experiment: Antimaximal electroshock seizure (MES) activity in mice after peroral administration of 10 mg/kg of compound; 0/5; conditions: route oral
Mus musculus [21] = experiment: Antitremorine activity(TRM) of mice after peroral administration of 10 mg/kg of compound; Slight inhibition (31-50%); conditions: route oral
Mus musculus [22] = experiment: Antireserpine activity (RES) of mice after peroral administration of 100 mg/kg of compound; No inhibition; conditions: route oral
Mus musculus [23] = experiment: Antireserpine activity (RES) of mice after peroral administration of mg/kg of compound; Slight inhibition (31-50%)
Mus musculus [24] = experiment: Antiexploratory activity (EXPL) of mice determined by an antimex activity meter, mg/kg of dose was administered perorally; Slight inhibition (31-50%)
Mus musculus [25] = experiment: Antitremorine activity(TRM) of mice after peroral administration of mg/kg of compound; No inhibition
Mus musculus [26] = experiment: Antiexploratory activity (EXPL) of mice determined by an antimex activity meter, 100 mg/kg of dose was administered perorally; potent inhibition; conditions: route oral
Mus musculus [27] = experiment: Exploratory activity of mice determined by an antimex activity meter, when administered perorally; conditions: po; procedure, shortened: as §3
Rattus norvegicus = experiment: Inhibition of self-stimulation response in rats when administered perorally.; conditions: po
Procedure, shortened: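 Male Wistar HLA rats (300-400 g) with chronic electrodes in the lateral posterior hypothalamus, lever-pressing steadily at 50-100/min. Self-stimulation counted for 10 min before and 2 h after oral dosing. ED50 is the dose causing ≥50% rate inhibition in half the rats (Litchfield-Wilcoxon).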

Mus musculus [28] = experiment: Concentration of compound that causes ptosis in the mice when administered perorally; conditions: po
Procedure, shortened: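 Five male Std-ddY mice per group were dosed orally in 0.5% aqueous tragacanth. At 2 h, eyelid closure was scored macroscopically (8 open to 0 fully closed). Group mean scores formed a dose-response curve. ED50 was the dose reducing the mean score to 50%.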

Mus musculus [29] = experiment: Exploratory activity of mice determined by an antimex activity meter, 100 mg/kg of dose was administered perorally; conditions: route oral; procedure, shortened: as §3
Mus musculus [30] = experiment: Inhibition of conditioned avoidance response in mice when administered perorally; conditions: po
Procedure, shortened: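 One-way active avoidance in male Std-ddY mice in a dark/light two-compartment box. Mice trained to move to the lit side on a warning stimulus to escape floor shock; groups of 10 avoiding at >80% in 10 trials. Compound po in 0.5% tragacanth. ED50 is the dose halving avoidance rate (Litchfield-Wilcoxon).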

Mus musculus [31] = experiment: Antitremorine activity(TRM) of mice after peroral administration of 100 mg/kg of compound; Slight inhibition (31-50%); conditions: route oral
Mus musculus [32] = experiment: Concentration of compound that causes catalepsy in the mice when administered perorally; conditions: po
Procedure, shortened: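 Male Std-ddY mice were dosed orally, vehicle 0.5% aqueous tragacanth. At 2 h, forepaws were placed on a rod 4.5 cm high. Failure to remove the paws within 30 s in three successive trials was scored cataleptic. ED50 was the dose giving catalepsy in 50% of mice (Litchfield-Wilcoxon).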

Canis familiaris [33] = experiment: Inhibition of apomorphine induced emesis in dogs when administered perorally; conditions: Canis lupus familiaris, po; procedure, shortened: as §4
Mus musculus [34] = experiment: Antiexploratory activity (EXPL) of mice determined by an antimex activity meter, 50 mg/kg of dose was administered perorally; Slight inhibition (31-50%); conditions: route oral
Mus musculus [35] = experiment: Antireserpine activity(RES) of mice after peroral administration of 50 mg/kg of compound; No inhibition; conditions: route oral

Fc1ccc(C2=CCc3ccccc3N=C2N2CCN(C3CCCCC3)CC2)cc1.O=C(O)/C=C/C(=O)O
inhibition in vivo at 50 mg/kg (Mus musculus [1]): > 71%
Control (Mus musculus [2]): 334%
Control (Mus musculus [3]): 343%
Control (Mus musculus [4]): 244%
Control (Mus musculus [5]): 295%
inhibition in vivo at 10 mg/kg (Mus musculus [6]): 61.4%
inhibition in vivo at 50 mg/kg (Mus musculus [7]): 84.6%
inhibition in vivo at 10 mg/kg (Mus musculus [8]): 51%
inhibition in vivo at 1 mg/kg (Canis familiaris [9]): 46%

CN1CCN(C2=Nc3ccccc3CC=C2c2cccnc2)CC1
inhibition in vivo at 100 mg/kg (Mus musculus [10]): < 30%
Activity (Mus musculus [11]): 0
inhibition in vivo at 100 mg/kg (Mus musculus [12]): > 71%
inhibition in vivo at 100 mg/kg (Mus musculus [13]): < 30%

CN1CCN(C2=Nc3ccc(Cl)cc3CC=C2c2ccccc2)CC1.Cl.Cl
inhibition in vivo at 100 mg/kg (Mus musculus [14]): < 30%
ED50 (Mus musculus [15]): 89.4 mg/kg
inhibition in vivo at 100 mg/kg (Mus musculus [16]): > 71%
Activity (Mus musculus [17]): 4
ED50 (Mus musculus [18]): 42.9 mg/kg
inhibition in vivo at 100 mg/kg (Mus musculus [19]): < 30%
Activity (Mus musculus [20]): 0

CCN1CCN(C2=Nc3ccc(Cl)cc3CC=C2c2ccccc2)CC1.Cl.Cl
inhibition in vivo at 100 mg/kg (Mus musculus [10]): < 30%
inhibition in vivo at 10 mg/kg (Mus musculus [21]): 31%
ED50 (Mus musculus [15]): 93.1 mg/kg
inhibition in vivo at 100 mg/kg (Mus musculus [16]): > 71%
Activity (Mus musculus [17]): 4
ED50 (Mus musculus [18]): 34.7 mg/kg
inhibition in vivo at 100 mg/kg (Mus musculus [22]): < 30%
Activity (Mus musculus [20]): 0

Cl.Cl.OCCN1CCN(C2=Nc3ccccc3CC=C2c2ccccc2)CC1
Inhibition (Mus musculus [23]): 31%
ED50 (Mus musculus [15]): > 100 mg/kg
Inhibition (Mus musculus [24]): 31%
Activity (Mus musculus [11]): 0
Inhibition (Mus musculus [25]): <30%

Cl.Cl.OCCN1CCN(C2=Nc3ccccc3CC=C2c2ccc(Cl)cc2)CC1
inhibition in vivo at 100 mg/kg (Mus musculus [26]): > 71%
ED50 (Mus musculus [27]): 73.1 mg/kg
ED50 (Rattus norvegicus): 25.4 mg/kg
Control (Mus musculus [2]): 289%
Control (Mus musculus [3]): 382%
Activity (Mus musculus [11]): 0
Control (Mus musculus [4]): 186%
ED50 (Mus musculus [28]): 88.7 mg/kg
Control (Mus musculus [5]): 265%
inhibition in vivo at 100 mg/kg (Mus musculus [29]): 57.3%
inhibition in vivo at 10 mg/kg (Mus musculus [6]): 40.8%
inhibition in vivo at 100 mg/kg (Mus musculus [22]): < 30%
ED50 (Mus musculus [30]): 38.1 mg/kg
inhibition in vivo at 100 mg/kg (Mus musculus [31]): 31%
ED50 (Mus musculus [32]): 66.8 mg/kg
ED50 (Canis familiaris [33]): 0.19 mg/kg
inhibition in vivo at 1 mg/kg (Canis familiaris [9]): 95.5%

Cl.Cl.OCCN1CCN(C2=Nc3ccccc3CC=C2c2ccc(Br)cc2)CC1
inhibition in vivo at 50 mg/kg (Mus musculus [34]): 31%
Control (Mus musculus [2]): 291%
Control (Mus musculus [3]): 335%
Activity (Mus musculus [11]): 0
Control (Mus musculus [4]): 106%
Control (Mus musculus [5]): 181%
inhibition in vivo at 10 mg/kg (Mus musculus [6]): 31.9%
inhibition in vivo at 50 mg/kg (Mus musculus [7]): 36.1%
inhibition in vivo at 100 mg/kg (Mus musculus [13]): < 30%
inhibition in vivo at 50 mg/kg (Mus musculus [35]): < 30%
inhibition in vivo at 1 mg/kg (Canis familiaris [9]): 72.5%
